Screening results as filed in PubChem.
TRPC4 block = inhibitors of mouse TRPC4 channel, primary screen, Fluo4 calcium, HEK293 TRPC4beta/mu-opioid cells; B-score at 10 µM; AID 2247, 2010; Short transient receptor potential channel 4 (Mus musculus), Q9QUQ5; DAMGO-evoked Fluo4 calcium flux; active compounds read low; actives 0.39% (n = 300,000);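 active means B-score over 3 SD under the library average, no early fluorescence shift, positive overall ratio signal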
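Assay system: Stable TRPC4beta/mu-opioid receptor HEK293 cells | Reagent: DAMGO in two steps, submaximal then maximal | Compound dosing: Single concentration per test compound | Signal: Fluo4 Ca2+ flux fluorescence | Evaluation: Per-well B score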
TRPC4 potent = positive allosteric modulators of TRPC4, primary screen, cell-based, mouse TRPC4beta, HEK293 mu-opioid, Fluo-4 calcium; actives 0.42% (n = 310,000); DAMGO EC20, Fluo-4 Ca2+ flux; active compounds read high; B-score at 10 µM;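 active means B-score of calcium response area above 5 SD of library B-scores, with initial fluorescence ratio within 5 SD of library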;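 further: B-score of integrated fluorescence ratio over time as area under calcium response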
TRPC4 agonist = activators of mouse TRPC4 channel, primary screen, Fluo4 calcium, HEK293 TRPC4beta/mu-opioid cells. Short transient receptor potential channel 4 (Mus musculus), Q9QUQ5. Fluo4 calcium fluorescence; active compounds read high. B-score at 10 µM. actives 0.49% (n = 310,000). AID 2237, 2010;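 active means B-score above 5 SD of library B-scores, and initial fluorescence ratio not above library mean plus 5 SD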;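 further: positive B-score marks a calcium rise read as TRPC4 activation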
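Material: HEK293 stable line with TRPC4beta plus mu-opioid receptor; technique: Fluo4 calcium-sensitive dye fluorescence, kinetic, 1 Hz baseline; timing: Fluo4 dye loading 45 min at room temperature, 110 s recording; controls: assay buffer as low control, maximal DAMGO as high control; read-out: integrated baseline-normalised fluorescence ratio, converted to per-well B score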
TRPC6 inhibitor = mouse TRPC6 channel inhibitors, primary screen, cell-based, HEK293, membrane potential dye. ACh-evoked depolarization; active compounds read low. B-score at 10 µM. actives 1.1% (n = 310,000). AID 2553, 2010;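 active means B-score under library mean minus 3 SD, initial fluorescence not abnormally high, positive integrated signal ratio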;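 further: B-score derived from integrated fluorescence ratio over the kinetic read; more negative B-score means stronger inhibition of depolarization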
Target sequence (Q61143 whole entry, looked up): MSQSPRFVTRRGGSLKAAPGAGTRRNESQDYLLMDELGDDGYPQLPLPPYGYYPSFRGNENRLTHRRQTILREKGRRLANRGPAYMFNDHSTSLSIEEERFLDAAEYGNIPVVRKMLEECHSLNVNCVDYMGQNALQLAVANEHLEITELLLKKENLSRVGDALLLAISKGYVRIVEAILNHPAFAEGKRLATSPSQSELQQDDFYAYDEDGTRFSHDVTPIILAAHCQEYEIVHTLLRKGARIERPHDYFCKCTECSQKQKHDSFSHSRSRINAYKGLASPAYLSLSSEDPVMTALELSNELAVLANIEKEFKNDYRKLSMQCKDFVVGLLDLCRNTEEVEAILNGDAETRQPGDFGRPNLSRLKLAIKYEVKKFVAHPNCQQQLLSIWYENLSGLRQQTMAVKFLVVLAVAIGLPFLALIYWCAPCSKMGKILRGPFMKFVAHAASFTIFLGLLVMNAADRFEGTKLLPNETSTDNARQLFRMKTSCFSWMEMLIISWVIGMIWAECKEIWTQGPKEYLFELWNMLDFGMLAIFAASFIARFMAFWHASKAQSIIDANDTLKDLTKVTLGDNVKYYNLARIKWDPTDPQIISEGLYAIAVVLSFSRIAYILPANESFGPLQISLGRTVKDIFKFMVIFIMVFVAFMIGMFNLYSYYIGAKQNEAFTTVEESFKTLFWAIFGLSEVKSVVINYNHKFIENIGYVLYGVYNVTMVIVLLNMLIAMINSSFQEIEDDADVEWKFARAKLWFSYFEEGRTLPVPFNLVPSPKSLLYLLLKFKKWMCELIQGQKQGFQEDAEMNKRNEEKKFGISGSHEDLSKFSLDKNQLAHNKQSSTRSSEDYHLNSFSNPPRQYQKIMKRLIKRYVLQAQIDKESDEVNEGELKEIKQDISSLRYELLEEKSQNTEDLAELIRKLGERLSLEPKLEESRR
TRPC6 act = mouse TRPC6 channel activators, primary screen, cell-based, HEK293, membrane potential dye. Short transient receptor potential channel 6 (Mus musculus), Q61143. HEK293-TRPC6 membrane potential dye fluorescence; active compounds read high. B-score at 10 µM. actives 0.13% (n = 310,000). AID 2550, 2010;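 active means B-score of the integrated fluorescence ratio above library mean plus 3 SD, and starting fluorescence ratio within library mean plus 5 SD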;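 further: higher score means more depolarization so channel activation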
TRPC4 spec 2 = second check of whether TRPC6 inhibitors also affect mouse TRPC4; shares compounds with TRPC6 inhibitor; HEK293 TRPC4/MOR, membrane potential dye fluorescence; channel activated by saturating DAMGO dose; inhibition, % at 10 µM; actives 42% (n = 920); AID 2776;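 active means compounds whose fluorescence signal differed from control wells by over 3 SD, either direction, in both duplicate plates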
TRPC4 spec = mouse TRPC4 modulation by TRPC6 hits, confirmation, selectivity assay for TRPC6 inhibitor project, cell-based, HEK293 TRPC4/mu-opioid, membrane potential dye. AID 2777, 2010. actives 61% (n = 920). activity change, negative = inhibition, % at 10 µM. membrane potential fluorescence. shares compounds with TRPC6 inhibitor;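 active means rise or fall in signal beyond 3 SD of buffer-only wells in both replicate plates, either sign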;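 further: integrated kinetic ratio of fluorescence range over baseline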
HEK293 MPD ctr 2-1 = nonspecific membrane potential effects, parental HEK293, confirmation, counter-screen for TRPC6 inhibitor project, cell-based, second counter screen | AID 2779, 2010 | actives 31% (n = 920) | shares compounds with TRPC6 inhibitor | signal change vs control, % at 10 µM | parental HEK293 membrane potential dye fluorescence; maximal acetylcholine challenge after compound addition;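 active means membrane potential signal moving either way by over 3 SD of the maximum-effect control, in both duplicate plates, meaning non-specific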
HEK293 MPD ctr-1 = membrane potential modulation in parental HEK293, confirmation, counter-screen for TRPC6 inhibitor project, cell-based | shares compounds with TRPC6 inhibitor | actives 60% (n = 920) | membrane potential signal change, % at 10 µM | parental HEK293 membrane potential dye fluorescence;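 active means membrane potential signal shifting up or down by more than 3 SD of buffer-only wells, on both duplicate plates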
HEK293 MPD ctr-2 = parental HEK293 membrane potential modulation, confirmation, counter-screen for TRPC6 modulator project, cell-based | shares compounds with TRPC6 inhibitor | membrane potential dye fluorescence | membrane potential signal change, % at 10 µM | actives 51% (n = 2,400);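 active means membrane potential signal moves up or down beyond 5 SD from buffer-only wells, on both duplicate plates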
HEK293 MPD ctr 2-2 = second counter-screen for TRPC6 modulators: effect in parental HEK293 cells; shares compounds with TRPC6 inhibitor; membrane potential dye fluorescence; after compound, maximal acetylcholine stimulation; actives 14% (n = 2,400); inhibition, % at 10 µM;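 active means membrane potential signal drops by more than 5 SD from the mean control signal, in both duplicate plates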;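 further: plate controls were acetylcholine ECmax control wells for no effect and buffer only wells for full effect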
TRPC4 ctr mod = TRPC4 modulation by TRPC6 hit compounds, confirmation, selectivity assay for TRPC6 modulator project, cell-based, HEK293 TRPC4/mu-opioid, membrane potential dye, mouse; shares compounds with TRPC6 inhibitor; membrane potential fluorescence; percent change from control (negative = decrease, positive = increase), % at 10 µM; actives 69% (n = 2,400);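 active means membrane potential signal moved up or down beyond 5 SD of buffer control wells, in both duplicate plates, actives on both sides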;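 further: plate controls were assay buffer wells for no effect and DAMGO maximal-effect wells for full effect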
TRPC4 ctr inh 2 = second selectivity test of TRPC6 modulators against mouse TRPC4; HEK293 TRPC4/mu-opioid, membrane potential dye fluorescence; stimulated with maximal-effect DAMGO; inhibition, % at 10 µM; shares compounds with TRPC6 inhibitor; AID 488928; actives 55% (n = 2,400);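 active means drop in membrane potential signal beyond 5 SD of the control wells in both duplicate plates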;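 further: TRPC4 counter screen for TRPC6 hits run under conditions tuned for TRPC6 not TRPC4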
TRPC6 block conf = mouse TRPC6 channel inhibitors, confirmation, HEK293 cells, membrane potential dye, duplicate. shares compounds with TRPC6 inhibitor. ACh-evoked depolarization. inhibition, % at 10 µM. actives 43% (n = 3,300). AID 488960, 2010;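 active means fluorescence ratio falls more than 5 SD below the full-stimulation control mean, in both duplicate runs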;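 further: integrated fluorescence ratio of peak minus minimum over baseline after agonist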
TRPC6 act confirm = mouse TRPC6 channel activators, confirmation, HEK293 cells, membrane potential dye, duplicate | shares compounds with TRPC6 inhibitor | HEK293-TRPC6 membrane potential dye fluorescence, FDSS | activation, % at 10 µM | actives 11% (n = 2,800) | AID 488961, 2010;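 active means ratio signal rise beyond 5 SD above unstimulated control wells' mean, seen in both duplicate runs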;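 further: plate controls were buffer EC0 wells for no effect and acetylcholine ECmax response for full effect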
The depositor's hits bear a star; i = inactive; . = no result given; + = active, no number. Hits are enriched below; roughly 2.3% of the tested compounds scored in any of these assays.

SMILES	TRPC4 block	TRPC4 potent	TRPC4 agonist	TRPC6 inhibitor	TRPC6 act	HEK293 MPD ctr-2	HEK293 MPD ctr 2-2	TRPC4 ctr mod	TRPC4 ctr inh 2	TRPC6 block conf	TRPC6 act confirm	others
CCOC(=O)c1nnn(-c2nc(N3CCCC3)nc(N3CCCC3)n2)c1-c1ccccc1	i	i	i	i	i	.	.	.	.	.	.
CC1Cc2ccccc2N1C(=O)c1ccc(N2CCCCC2)c([N+](=O)[O-])c1 (configuration not stated)	i	i	i	-5.81*	i	i	i	i	i	i	i
Cc1nnc(SCC(=O)NC(=O)Nc2ccc3c(c2)OCCO3)n1N	i	i	i	i	i	.	.	.	.	.	.
CCn1cc(C(=O)OCc2ccccc2)c(=O)c2ccc(C)nc21	i	i	i	-6.02*	i	-308.0%*	i	-50.5%*	47.5%*	i	i
COC(=O)c1ccc(CNC(=O)c2ccc(OCC(=O)N3CCOCC3)c(OC)c2)cc1	i	i	i	i	i	.	.	.	.	.	.
COc1ccc(CC2=CC(=O)c3ccccc3C2=O)cc1	i	i	i	i	i	.	.	.	.	.	.
Fc1ccccc1NC(=S)N1CCN(c2ccccn2)CC1	i	i	i	i	i	.	.	.	.	.	.
Cc1ccc(C(C)C)c(OCC(=O)Nc2ccc3c(c2)nc(CCN2CCCCC2)n3C)c1	i	i	i	-6.01*	i	i	i	i	77.5%*	57.0%*	.
CCC(C)n1c(/C=C/c2ccccc2)nc2ccccc21 (configuration not stated)	i	i	i	-5.07*	i	105.5%*	i	15.5%*	i	i	i
Nc1nc(Nc2cccc(F)c2)nc2ccccc12	i	i	i	-13*	i	.	.	.	.	90.2%*	i	TRPC4 spec 2=22.5%*;TRPC4 spec=-33.0%*;HEK293 MPD ctr 2-1=-37.0%*;HEK293 MPD ctr-1=-493.0%*
CNc1nc(NCc2ccccc2)c2ccccc2n1	-6*	i	i	-5.27*	i	-110.5%*	i	-26.0%*	78.5%*	53.5%*	i
CN1CCN(c2ccc(NC(=O)c3cc4ccccc4o3)cc2)CC1	i	i	i	-5.17*	i	i	i	i	48.5%*	41.0%*	i
O=C(Cc1ccccc1)NNc1c2ccccc2nc2ccccc12	i	i	i	i	i	.	.	.	.	.	.
O=C(NCc1ccccc1)C1=C[C@@H](c2ccc(Br)cc2)C[C@@H](OCc2ccc(CO)cc2)O1	i	i	i	i	i	.	.	.	.	.	.
COc1ccc(NC(=O)CN(c2c(C)cccc2C)S(C)(=O)=O)cc1	i	i	i	i	i	.	.	.	.	.	.
Cc1nnc(NC(=O)c2c(-c3ccccc3Cl)noc2C)s1	i	i	i	i	i	.	.	.	.	.	.
O=C(CCCl)Nc1cc(SCCO)cc([N+](=O)[O-])c1	i	i	i	i	i	.	.	.	.	.	.
O=Cc1cn(-c2ccccc2)nc1-c1ccccc1	i	i	i	i	i	.	.	.	.	.	.
Cc1ccc(OS(=O)(=O)c2c(C)nn(C)c2Cl)c(C)c1	i	i	i	-6.52*	i	i	i	i	i	72.5%*	i
COc1ccc(NC(=O)CSc2nnnn2Cc2ccccc2)cc1	i	i	i	i	i	.	.	.	.	.	.
c1ccc(-c2cc3c(N4CCN(c5ccccc5)CC4)ncnc3s2)cc1	i	i	i	i	i	.	.	.	.	.	.
COc1ccc(C(=O)C2CCCN(Cc3cccn3-c3ccccn3)C2)cc1F (configuration not stated)	i	i	i	-11.8*	i	.	.	.	.	106.9%*	i	TRPC4 spec 2=15.5%*;TRPC4 spec=i;HEK293 MPD ctr 2-1=21.0%*;HEK293 MPD ctr-1=-0.1%*
Cc1cc(N2CCN(c3cccc(C(F)(F)F)c3)CC2)n2ncnc2n1	i	i	i	i	i	.	.	.	.	.	.
